Screening data: PubChem BioAssay, several laboratories
RAM network inh: inhibitors of the yeast RAM network; 190,000 compounds, 1.8% hits; inhibition, % at 50 µM; S. cerevisiae dse1pr::URA3 reporter, 5-FOA growth OD615, 2 d; analog-sensitive cbk1-as2 kinase mutant strain;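 active = inhibition above a set limit, 3 SD over mean compound inhibition, cut at about 8.4% in these data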;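 note: 0% = DMSO-only wells with no growth and 100% = 10 µM 1-NA-PP1 full growth; inhibition rescues growth on 5-FOA so higher OD means more RAM inhibition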
BB579 growth dn: reduces growth of yeast BB579 in restrictive medium; AID 804; 140,000 compounds, 0.51% hits; S. cerevisiae BB579 growth, OD615, 48 h; inhibition, % at 10 µM;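 active = inhibition above a set limit, 3 SD over the mean compound inhibition, cut at about 44% in these data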
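Material: Saccharomyces cerevisiae DeaD strain BB579, replicative lifespan model yeast; buffer or medium: CSMM-D restrictive synthetic medium containing dextrose (glucose); compound: 10 µM single dose, DMSO 0.25%; timing: 48 h compound exposure at 30 °C after 4 h preincubation; signal: turbidity as optical density at 615 nm; benchmarks: positive control amphotericin B 10 µg/mL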
SDO1 yeast rescue: compounds rescuing growth of sdo1-depleted yeast, bone marrow failure model; S. cerevisiae sdo1-depleted JHY4D growth rescue, OD600 30 h; hits give high values; pdr5 snq2 efflux-pump mutant strain; z-score at 10 µM; 140,000 compounds, 0.21% hits;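 active = z-score above 3 at both the 24 hr and the 30 hr optical density reads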;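 note: z-score against mean and SD of all compound wells on the same plate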
Yeast life ext: yeast lifespan extension; S. cerevisiae growth with nicotinamide, OD615; deaD strain in restrictive glucose medium; inhibition of the nicotinamide effect, % at 10 µM; 130,000 compounds, 0.68% hits;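 active = inhibition above a set limit, placed 3 SD over the median of all compounds, cut at about 26% in these data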;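 note: 0% = nicotinamide-treated wells and 100% = cells grown without nicotinamide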
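Assay system: engineered S. cerevisiae DeaD replicative-lifespan strain, galactose-grown log-phase cells; medium: restrictive CSMM-D dextrose medium; also added: nicotinamide, 1.5 mM, co-present with compound; schedule: 48 h compound exposure at 30 °C, humidified; detection: absorbance at 615 nm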
RAM efflux-def: RAM network inhibition, efflux-deficient strain; shares compounds with RAM network inh; 1,200 tested, under 10 active; AID 1305; S. cerevisiae efflux-deficient reporter strain, 5-FOA growth OD615, 2 days; max inhibition, %; call rule not given here;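 note: plate controls were vehicle for no effect and reference inhibitor for full effect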
An asterisk follows results filed as active; / = no result given. Compounds with a hit are over-represented: about 2.7% of the library has one in this group of screens.

SMILES	RAM network inh	BB579 growth dn	SDO1 yeast rescue	Yeast life ext	RAM efflux-def
CN(c1ccc(C(=O)NCCSCc2ccccc2)cc1)S(=O)(=O)c1ccccc1	7	-16	-0.73	-1	/
COCCOC(=O)c1c(C)oc2ccc(OC(=O)c3c(OC)cccc3OC)cc12	12*	-34	-0.48	-7	1
Cc1ccc(CS/C(Nc2ccccc2C)=C(\C#N)C(=O)NCc2ccco2)c(C)c1	13*	-16	0.12	-2	6
CCNC(=O)C(=O)NCC1OCCCN1S(=O)(=O)c1cccs1 (stereo not given)	0	-16	0.52	1	/
CCOC(=O)C1(CCc2ccccc2)CCN(Cc2cccc3nccnc23)CC1	0	/	/	/	/
Cc1nn(C(C)(C)C)c(OC(=O)c2ccc3c(c2)OCO3)c1Sc1ccccc1	7	-54	-0.7	0	/
COc1cc(/C=N/Nc2ccc(Cl)cc2)ccc1OC(=O)c1cccs1	12*	-24	-1.1	-9	3
CCC(C)[C@@H](CN(N=O)[C@@H](Cc1ccccc1)CN(C)N=O)N(CCc1ccccc1)N=O (stereo not given in full)	30*	/	/	/	3
CNS(=O)(=O)c1cccc(C(=O)OCc2csc(-c3ccccc3)n2)c1	16*	0	-1.1	4	1
COC(=O)c1scc(C)c1N/N=C(\C)c1ccc(F)cc1F	13*	-51	-0.6	-3	5
CC(=O)OCc1c(C)cc(C)c(/C=C(/C#N)C(N)=O)c1C	1	/	/	/	/
COc1ccccc1C(=O)C1CCCN(C(=O)c2ccccn2)C1 (stereo not given)	0	/	/	/	/
CN(C)C(=O)CCSc1nnc(-c2ccncc2)o1	2	/	/	/	/
Cc1ccc(S(=O)(=O)NCC(=O)N/N=C/c2ccccc2O)cc1	1	/	/	/	/
Cn1nc(C(F)(F)F)c(/C=N/OC(=O)c2ccccc2Cl)c1SCc1ccccc1Cl	12*	-30	0.43	7	3
COc1ccccc1-n1cnc2c(c1=O)c1nc3ccccc3nc1n2-c1ccc(C)cc1	11*	-46	-0.37	3	3
N#Cc1ccc(-c2cccnc2)nc1SCc1ccc(Cl)c(Cl)c1	13*	-48	-0.83	3	11
CCn1ncc(Br)c1C(=O)Nc1cc(C)cc(C)c1	1	-28	-0.44	-5	/
CCCS(=O)(=O)c1c(S(=O)(=O)CCC)c2c(N)cccn2c1C(=O)c1ccc(Br)cc1	13*	-49	-1.3	/	1
Nc1ccc(C(=O)O)cc1[N+](=O)[O-]	1	/	/	/	/
COc1ccccc1/C=C(/C(=O)OCC(=O)Nc1ccccc1C(C)C)c1ccccc1	12*	-46	-0.19	3	3
Cc1ccc(-c2cc(C(F)F)nc(N3CCC(C)CC3)n2)cc1	12*	-4	-0.3	-16	5
COc1ccc(Oc2ccc(/C=C/C(=O)c3cccc(OC)c3)cc2[N+](=O)[O-])cc1	11*	-42	-0.53	2	5
CC(C)C(=O)OC1CCS(=O)(=O)c2sccc21 (stereo not given)	2	/	/	/	/
COC(=O)CCSc1cc([N+](=O)[O-])cc2c1c(C1OCCO1)nn2-c1ccccc1	14*	-45	-0.83	12	2
SMILES	RAM network inh	BB579 growth dn	SDO1 yeast rescue	Yeast life ext	RAM efflux-def
NC(N)=N/N=C/c1cccc(Cl)c1Cl	1	/	/	/	/
COc1cc(OC)cc(-c2nnc(SCc3cccc(C(=O)O)c3)o2)c1	14*	-17	0.37	-8	3
CC(C)Sc1oc(-c2ccco2)nc1S(=O)(=O)c1ccc(F)cc1	1	-18	-0.94	0	/
CCN(CC)c1ccc(C(=O)OCC(=O)Nc2ccccc2-c2ccccc2)cc1	22*	-50	0.19	7	5
COc1cc(OC)cc(C(=O)N[C@H](C(=O)NCc2ccco2)C(C)C)c1	1	/	/	/	/
CCOc1cc(/C=N/N=C2/NC(=O)C(CC(=O)O)S2)ccc1OCc1ccccc1Cl (stereo not given)	4	/	/	/	/
Cc1ccc(S(=O)(=O)NCCC(c2ccccc2)c2ccco2)cc1 (stereo not given)	14*	-45	-0.81	9	3
O=C(NCc1ccccc1)c1ccccc1CO	-1	-27	2.2	-1	/
CCOc1ccc2nc3c(cc2c1)CN(CCOC)C(=NCCOC)S3	14*	-31	-0.21	4	3
Cn1nc(C(F)(F)F)c(/C=N/OC(=O)c2ccccc2)c1SCc1ccc(Cl)cc1	12*	-42	-0.27	-4	4
O=C1NC(c2ccccc2)Nc2c1sc(=S)n2-c1ccccc1 (stereo not given)	4	/	/	/	/
Cc1cc(Cl)ccc1OCC(=O)N/N=C1\CCCc2ccccc21	15*	-1	1.5	-12	3
O=S(=O)(c1ccccc1)N1CCN=C1SCc1ccc(Cl)cc1	1	/	/	/	/
C=CCn1c(C)cc(C(=O)COC(=O)/C=C/c2cccc(OC)c2)c1C	20*	/	/	/	5
CCCC1S/C(=N/N=C/c2ccc(C)cc2)N(Cc2ccc(OC)cc2)C1=O (stereo not given)	12*	-51	0.43	9	5
O=C1CCN(S(=O)(=O)c2ccc(Br)cc2)CCN1	2	/	/	/	/
N#Cc1nc(COc2ccc(Cl)cc2)oc1N1CCCCCC1	2	-27	-1.6	-4	/
Cc1ccc(NS(=O)(=O)c2ccc(C3CCCCC3)cc2)cc1	14*	-39	-1.8	3	5
COC(=O)c1ccc(Cl)cc1NC(=O)/C=C/c1ccc(C)o1	13*	-32	0.38	3	4
COc1ccc(/C=C/C(=O)c2ccccc2O)cc1	2	-15	-1.3	-3	/
CCc1nnc(NC(=O)CSc2nc(-c3ccccc3)c(-c3ccccc3)o2)s1	1	-10	0.05	-3	/
Cc1ccc(C)c(N2CCN(C(=O)CN3C(=O)c4ccccc4C3=O)CC2)c1	2	-14	-0.82	-20	/
O=C(Cn1cc(F)c(=O)[nH]c1=O)NCCO	2	/	/	/	/
N#Cc1cc(-c2ccc(Cl)cc2)cnc1Sc1ccc(F)cc1	12*	-53	-0.67	-2	2
Cc1cc(C(=O)Nc2cc(C)n(Cc3ccc(Cl)cc3)n2)no1	1	-39	-0.91	-4	/
SMILES	RAM network inh	BB579 growth dn	SDO1 yeast rescue	Yeast life ext	RAM efflux-def
CC(C)C[C@H](NC(=O)c1nc[nH]c1C(=O)NCc1ccccc1)C(=O)OCc1ccccc1	14*	/	/	/	8
O=C(NCCCn1ccnc1)/C(=C\c1cccnc1)NC(=O)c1ccccc1F	1	/	/	/	/
CCOC(=O)c1cnn(-c2nc(-c3ccc(C)cc3)cs2)c1C(F)(F)F	12*	-7	1.2	-8	3
C=CCn1c(C)csc1=Nc1ccccc1C	1	/	/	/	/
N#C/C(=C\c1ccco1)C(=O)Nn1cnnc1	-1	/	/	/	/
O=C(CSc1nc2cc(Cl)ccc2s1)N1CCCc2ccccc21	11*	-42	-1.5	-15	2
